Measurements published in ChEMBL document CHEMBL1944511, “Bakuchiol derivatives as novel and potent cytotoxic agents: a report” (Eur J Med Chem, 2012).
pIC50: −log10 of the molar value. Calls of active or inactive are those of the source. The rule behind the calls is not given here.

Key:
PC-3 [1] = test: Growth inhibition of human PC3 cells at 50 uM after 48 hrs by sulpharhodamine B assay; type: functional; conditions: PC-3, 48 h, read-out: GI
Outline: (§1)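 Cells grown in RPMI-1640/MEM with 10% FCS, penicillin/streptomycin, 37 °C, 5% CO2. Seeded in 96-well plates, allowed to adhere overnight, then exposed 48 h to analogs in DMSO (vehicle <0.2% in controls). TCA-fixed, stained with 0.4% SRB in 1% acetic acid, dye solubilized in 10 mM Tris base, OD 570 nm (ref 620 nm). Mean ± SD of three experiments run in triplicate.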

OVCAR-5 [2] = test: Growth inhibition of human OVCAR5 cells at 50 uM after 48 hrs by sulpharhodamine B assay; type: functional; conditions: OVCAR-5, 48 h, read-out: GI
Outline: (§2)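 This is the SRB protein-stain assay on adherent cells in RPMI-1640/MEM with 10% FCS. Each compound in DMSO (vehicle <0.2%) was applied at a single fixed concentration for 48 h. Cells were fixed with TCA and stained with SRB, and the dye was solubilised in Tris and read at 570/620 nm. Percent growth inhibition is relative to vehicle-treated controls, reported as mean ± SD of three experiments run in triplicate.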

HeLa = test: Growth inhibition of human HeLa cells at 50 uM after 48 hrs by sulpharhodamine B assay; type: functional; conditions: read-out: GI; outline: as §2
THP-1 [3] = test: Growth inhibition of human THP1 cells at 50 uM after 48 hrs by sulpharhodamine B assay; type: functional; conditions: THP-1, 48 h, read-out: GI; outline: as §1
PC-3 [4] = test: Growth inhibition of human PC3 cells at 20 uM after 48 hrs by sulpharhodamine B assay; type: functional; conditions: PC-3, 48 h, read-out: GI; outline: as §2
IMR-32 [5] = test: Growth inhibition of human IMR32 cells at 20 uM after 48 hrs by sulpharhodamine B assay; type: functional; conditions: IMR-32, 48 h, read-out: GI; outline: as §2
THP-1 [6] = test: Growth inhibition of human THP1 cells at 20 uM after 48 hrs by sulpharhodamine B assay; type: functional; conditions: THP-1, 48 h, read-out: GI; outline: as §1
MCF7 [7] = test: Growth inhibition of human MCF7 cells at 30 uM after 48 hrs by sulpharhodamine B assay; type: functional; conditions: MCF7, 48 h, read-out: GI; outline: as §2
PC-3 [8] = test: Growth inhibition of human PC3 cells at 30 uM after 48 hrs by sulpharhodamine B assay; type: functional; conditions: PC-3, 48 h, read-out: GI; outline: as §1
OVCAR-5 [9] = test: Growth inhibition of human OVCAR5 cells at 30 uM after 48 hrs by sulpharhodamine B assay; type: functional; conditions: OVCAR-5, 48 h, read-out: GI; outline: as §2
THP-1 [10] = test: Growth inhibition of human THP1 cells at 30 uM after 48 hrs by sulpharhodamine B assay; type: functional; conditions: THP-1, 48 h, read-out: GI; outline: as §1
MCF7 [11] = test: Growth inhibition of human MCF7 cells at 5 uM after 48 hrs by sulpharhodamine B assay; type: functional; conditions: MCF7, 48 h, read-out: GI; outline: as §2
HEp-2 [12] = test: Growth inhibition of human Hep2 cells at 30 uM after 48 hrs by sulpharhodamine B assay; type: functional; conditions: HEp-2, 48 h, read-out: GI; outline: as §2
A549 [13] = test: Growth inhibition of human A549 cells at 10 uM after 48 hrs by sulpharhodamine B assay; type: functional; conditions: A549, 48 h, read-out: GI; outline: as §2
A549 [14] = test: Growth inhibition of human A549 cells at 5 uM after 48 hrs by sulpharhodamine B assay; type: functional; conditions: A549, 48 h, read-out: GI; outline: as §2
DU-145 = test: Growth inhibition of human DU145 cells at 5 uM after 48 hrs by sulpharhodamine B assay; type: functional; conditions: DU-145, 48 h, read-out: GI; outline: as §2
THP-1 [15] = test: Growth inhibition of human THP1 cells at 5 uM after 48 hrs by sulpharhodamine B assay; type: functional; conditions: THP-1, 48 h, read-out: GI; outline: as §1
PC-3 [16] = test: Growth inhibition of human PC3 cells at 10 uM after 48 hrs by sulpharhodamine B assay; type: functional; conditions: PC-3, 48 h, read-out: GI; outline: as §2
IMR-32 [17] = test: Growth inhibition of human IMR32 cells at 5 uM after 48 hrs by sulpharhodamine B assay; type: functional; conditions: IMR-32, 48 h, read-out: GI; outline: as §2
HCT-15 [18] = test: Growth inhibition of human HCT15 cells at 20 uM after 48 hrs by sulpharhodamine B assay; type: functional; conditions: HCT-15, 48 h, read-out: GI; outline: as §2
PC-3 [19] = test: Cytotoxicity against human PC3 cells after 48 hrs by sulpharhodamine B assay; type: functional, cell-based; conditions: PC-3, 48 h
Outline: (§3)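 Cells were grown in RPMI-1640/MEM with 10% FCS and penicillin/streptomycin at 37 °C under 5% CO2, then seeded and left to adhere overnight. Analogs in DMSO (vehicle <0.2%) were added at several concentrations for 48 h. Cells were fixed with cold 50% TCA, stained with 0.4% SRB in 1% acetic acid, solubilised in 10 mM Tris, and read at OD 570/620 nm. IC50 came from non-linear regression.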

HEp-2 [20] = test: Cytotoxicity against human Hep2 cells after 48 hrs by sulpharhodamine B assay; type: functional, cell-based; conditions: HEp-2, 48 h; outline: as §3
HCT-15 [21] = test: Cytotoxicity against human HCT15 cells after 48 hrs by sulpharhodamine B assay; type: functional, cell-based; conditions: HCT-15, 48 h; outline: as §3
HL-60 [22] = test: Cytotoxicity against human HL60 cells after 24 hrs by MTT assay; type: functional, cell-based; conditions: for pIC50: HL-60, 24 h
Outline: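 Exponentially growing HL-60 cells (1.5×10^4 per well) in 96-well plates were exposed to a range of compound concentrations in DMSO, with vehicle-only controls. MTT (2.5 mg/mL stock) was added for 3–4 h at 37 °C, and formazan was dissolved in DMSO and read at OD 570/620 nm. […] Data are mean ± SD of n = 6 wells from two experiments.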

HL-60 [23] = test: Induction of apoptosis in human HL60 cells assessed as DNA fragmentation after 24 hrs by agarose gel electrophoresis; type: functional, cell-based
Outline: (§4)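 HL-60 cells (2×10^6/well/2 mL) treated 24 h in 6-well plates. DNA extracted with phenol:chloroform:isoamyl alcohol, ethanol-precipitated, run on 1% agarose at 80 V for 1.5 h in TAE.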

HL-60 [24] = test: Induction of apoptosis in human HL60 cells assessed as increase in […] sub-G0 fraction at 1 uM by propidium iodide staining-based flow cytometric analysis (reference value: 6%); type: functional
HL-60 [25] = test: Induction of apoptosis in human HL60 cells assessed as loss of mitochondrial membrane potential at 10 uM after 24 hrs by rodamine-123 staining-based flow cytometric analysis (reference value: 6%); type: functional
HL-60 [26] = test: Induction of apoptosis in human HL60 cells assessed as loss of mitochondrial membrane potential at 20 uM after 24 hrs by rodamine-123 staining-based flow cytometric analysis (reference value: 6%); type: functional
MCF7 [27] = test: Growth inhibition of human MCF7 cells at 20 uM after 48 hrs by sulpharhodamine B assay; type: functional; conditions: MCF7, 48 h, read-out: GI; outline: as §2
HL-60 [28] = test: Induction of apoptosis in human HL60 cells assessed as DNA fragmentation at 20 uM after 24 hrs by agarose gel electrophoresis; type: functional, cell-based; outline: as §4
HL-60 [29] = test: Induction of apoptosis in human HL60 cells assessed as DNA fragmentation at 40 uM after 24 hrs by agarose gel electrophoresis; type: functional, cell-based; outline: as §4

SMILES | inhibition of growth at 50 µM (PC-3 [1]) [%] | inhibition of growth at 50 µM (OVCAR-5 [2]) [%] | inhibition of growth at 50 µM (HeLa) [%] | inhibition of growth at 50 µM (THP-1 [3]) [%] | inhibition of growth at 20 µM (PC-3 [4]) [%] | inhibition of growth at 20 µM (IMR-32 [5]) [%] | inhibition of growth at 20 µM (THP-1 [6]) [%] | inhibition of growth at 30 µM (MCF7 [7]) [%] | inhibition of growth at 30 µM (PC-3 [8]) [%] | inhibition of growth at 30 µM (OVCAR-5 [9]) [%] | inhibition of growth at 30 µM (THP-1 [10]) [%] | inhibition of growth at 5 µM (MCF7 [11]) [%] | inhibition of growth at 30 µM (HEp-2 [12]) [%] | inhibition of growth at 10 µM (A549 [13]) [%] | inhibition of growth at 5 µM (A549 [14]) [%] | inhibition of growth at 5 µM (DU-145) [%] | inhibition of growth at 5 µM (THP-1 [15]) [%] | inhibition of growth at 10 µM (PC-3 [16]) [%] | inhibition of growth at 5 µM (IMR-32 [17]) [%] | inhibition of growth at 20 µM (HCT-15 [18]) [%] | also measured
COc1ccc(/C=C/[C@](C)(/C=C/c2ccc(O)cc2)CCC=C(C)C)cc1 | 93 | 67 | 78 | 86 | 58 | 40 | 78 | 52 | 50 | 50 | 60 | 24 | 45 | 47 | 24 | 20 | 53 | 41 | 13 | 61 | pIC50 (PC-3 [19]): 4.82; pIC50 (HEp-2 [20]): 4.85; pIC50 (HCT-15 [21]): 4.89; Activity (HL-60 [22]): Dose-dependent effect; pIC50 (HL-60 [22]): 4.80; Activity (HL-60 [23]): Dose-dependent effect; Activity (HL-60 [24]): 5%; Activity (HL-60 [25]): 46.4%; Activity (HL-60 [26]): 51.4%; inhibition of growth at 20 µM (MCF7 [27]): 50%
CC1C(C(C)(C)O)CCC1(C)/C=C/c1ccc(O)cc1 (stereo unspecified) | 86 | 75 | 68 | 93 | 57 | 62 | 76 | 58 | 62 | 55 | 68 | 27 | 53 | 40 | 32 | 32 | 54 | 35 | 46 | 63 | pIC50 (PC-3 [19]): 4.72; pIC50 (HEp-2 [20]): 4.72; pIC50 (HCT-15 [21]): 4.89; Activity (HL-60 [22]): Dose-dependent effect; pIC50 (HL-60 [22]): 4.74; Activity (HL-60 [28]): Active; Activity (HL-60 [29]): Active; Activity (HL-60 [24]): 8%; Activity (HL-60 [25]): 31.7%; Activity (HL-60 [26]): 49.1%; inhibition of growth at 20 µM (MCF7 [27]): 50%
